Test results from the RNAGym collection of RNA variant scans (doi:10.1126/science.aae0568).
Fewer inactive variants are shown than the library holds.

B1: tRNA (parent)
chain: GUUCCGUUGGCGUAAUGGUAACGCGUCUCCCUCCUAAGGAGAAGACUGCGGGUUCGAGUCCCGUACGGAACG

Variants of: B1
Test: yeast fitness relative to wild type (ratio to wild type); higher = fitter; tRNA-Arg(CCU), competitive growth, 37 C, YPD
Outline: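 Changes in genotype frequencies gave Darwinian fitness relative to wild type. Frequencies were read by 100-nucleotide paired-end sequencing of gene amplicons before and after pooled Saccharomyces cerevisiae strains, carrying tRNA-Arg(CCU) gene variants at the native locus, were competed in YPD at 37°C for 24 hours in six replicates. A genotype was kept only with ≥ 100 starting reads, and estimates < 0.5 were set to 0.5.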

Row | Variant | yeast fitness
1 | GUUCUGUUGGCGUAAUGGUAAAGCGUCUCCCUCCUUAGGAGAAGACUGCGGGUUCGAGUCCCGUACGGAACG | 0.828
2 | GUUCUGUUGGGGUAUUGGUAACGCGUCUCCCACCGAAGGAGAAGACUGCGGGUUAGAGUCGCGUACGGAACG | ≤ 0.5
3 | GUUCUGUUGGCGUAAUGGUAAAGCGUCUCCCACCUAAGGAGAAGACUGCGGGUUCGAGUGCCGUACGGAACG | ≤ 0.5
4 | GUUCUGUUGGCGUAAUGGUACCGCGUCUCCGUCCUAAGGAGAAGACUGCGGGUUCGAGUCCCGUACGCAACG | ≤ 0.5
5 | GUUCUGUUGGCGUAAUGGUAACGCGUCUCCCUCCUAAGGAGAAGUCUGCGGGUUCGAGUCCCGUACGGAACG | 1.01
6 | GUUCUGUUGGCGUAAUGGUAACGCGUCUCCCUCCUAAGGAGAAGGCUGCGGGUUCGAGUCCCGUACGGAACG | 0.974
7 | GUUCUGUUGGCGUAAUGGUAACGCGUCUCCCUCCUAAGGAGAGGACUGCGGGUUCGAGUCCCGUACGGCACG | 0.72
8 | GUUCUGUUGGCGUAAUGGUAACGCGUCUCCCUCCUAAGGCGAAGACUGCGGGUUCGAGUCCCGUACGGAACG | 0.851
9 | GUUCUGUUGGCGUAAUGGUAACGCGUCUCCCUCCUAAGGAGAAGCCUGCGGGUUCGAGUCGCGUACGGAACG | 0.536
10 | GUUCUGUUGGCGUAGUGGUAACGCGUCUCCCUCCUAAGGAGAAGACUGCGGGUUCGAGUCCCGUACGGAACG | 0.912
11 | GUUCUGUUGGCGUAGCGGUAACGCGUCUCCCUCCUAAGGAGAAGACUGCGGGUUCGAGUCCCGUAUGGAACG | ≤ 0.5
12 | GUUCUGUUGGCGUAAUGGUACCGCGUCUCCCUCCUAAGGAGAACACUGCGGGUUCGAGUCCCGUACGGAACG | 0.529
13 | GUUCUGUUGGAGUAAUGGUAGCCCGUCUCCCUCCUAAGGAGAAGACUGCGGGUUCGAGUCCCGUACGGAACG | ≤ 0.5
14 | GUUCUGUUGGAGUAAUGGUAACGAGUCGCCCUCCUAAGGAGAAGACUGCGGGUUCGAGUCCCGUACGGAACG | 0.63
15 | GUUCUGUUGGUGUAUUGGUAACGCGUCUCCUUCCUAAGGAGAAGACUGUGGGUUCGAGUCCCGUACGGAACG | ≤ 0.5
16 | GUUCUGUUGGUGUUAUGGUAACGCGUCUCCCUCCUAAGGAGAAGACUGCGGGUUCGAGUCCCGUACGGAACG | 0.57
17 | GUUCUGUUGGCGUAAUGGUAACGCGUCUCCCUCCUAAGGAGAGGACUGGGGGUUCGAGUCCCGUACGGCACG | ≤ 0.5
18 | GUUCUGUUGGUGUAAUGGUAACGCGUCUCCCUCCUAGGGAGAAGACUGCGGGUUCGAGUGCCGUACGGAACG | 0.581
19 | GUUCUGUUGGAGUAAUGGUAACGCGUCUCCCUCCUAAGGAGAAGACUGCCGGUUCGAGUCCCGUACGGAACG | 0.598
20 | GUUCUGUUGGUGUAAUGGUUACGCGUCUCCCUCCUAAGGAGAAGACUGCGGGUUCGAGUCCCGUACGGAACG | 0.561
21 | GUUCUGUUGGCGUAAUGGUAUCGCGUCUCGCUCCUAAGGAGAAGACUGCGGAUUCGAGUCCCGUACGGAUCG | 0.534
22 | GUUCUGUUGGAGUAAUGGUAACGCGUCUCCCUCCUAAGGAGAAGACUGCGGGUUCGAGUCCCGUAGGGAACG | 0.613
23 | GUUCUGUUGGCGUAAUGGUAGCGCGUCCCCCUCCUGAGGAGAAGACUGCGGGUUAGAGUCCCGUACGGAACG | ≤ 0.5
24 | GUUCUGUUGGAGUAAUGGUAAGGCGUCUCCCUCCUAAGGAGAAGACUGCGGGUUGGAGUGCCGUACGGAACG | 0.997
25 | GUUCUGUUGGCGUAAUGGUAACGCGUCUCCCUCCUAAGGGGAAGACUGCGGGUUCAAGUCCCGUACGGCACG | 0.575

Row | Variant | yeast fitness
26 | GUUCUGUUGGCGUAUUGGUAACGCGUCUUCUUCUUAAGGAGAAGACUGCGGGUUUGAGUCCCGUACGGAACG | ≤ 0.5
27 | GUUCUGUUGGUGUAAUGGUAACGCCUCUCCCUCCUAAGGAGAAGCCUGCGGGUUCGAGUCCAGUACGGAUCG | 0.611
28 | GUUCUGUUGGCGUAAUGGUAACGCGUCUCCCUCCUAUGGAGUAGACUGCGGGUUCGAGUCCCGUACAGAACG | ≤ 0.5
29 | GUUCUGUUGGCGUAAUGGUAAGGCGUCUGCCUCCUAAGGAGAAGACUGCGGGUUCGAGUCCCGUACGGUACG | ≤ 0.5
30 | GUUCUGUUGGCGUAAUGGUUACGCGUCUCCCUCCUAAGGAGAAGACUGCGGGUUCGAGUCCCGUACGGAACG | 0.94
31 | GUUCUGUUGGCGUAAUGGUAACGCGUCUCCCUCCUAAGGAGAAGCCUGCGGGUUCAAGUCCCGUACGGAACG | 0.801
32 | GUUCUGUUGGCGUAAUGGUCACGCGUCUCCCUCCUAAGGAGAAGACUGCGGGUUCGAGUCCCAUACGGAACG | 0.607
33 | GUUCUGUUGGCGUAAUGGUACCGCGUCUCCCUCCUAAGGAGACGACUGCGGGUUCGAGUCCCGUACGGAACG | ≤ 0.5
34 | GUUCUGUUGGCGUAGUGGUCACGCGCCUCCCUCCUAAGGACAAGACUGCGGCUUCGUGUCCCGUUCGGAACG | ≤ 0.5
35 | GUUCUGUUGGGGUAAUGGUAAUGCGUCUCGCUCCUAAGGAGAAGACUGCGGGUUCGACUGCCGUACGGAACG | ≤ 0.5
36 | GUUCUGUUGGCGUAAUGGUAACGCGUCUCCCUCCUAAGGAGAAGGCUGCGGGUUCGAGUCCCGUACAGAACG | 0.743
37 | GUUCUGUUGGCGUAAUGGUAACGCGUCUCCCUCCUAAGGAGAAGACUGCGGGUUCGUGUCCCGUACGGAACG | 0.663
38 | GUUCUGUUGGCGUAAUGGUACCGCGUCUCCCUCCUAAGGAGAACAUUGCGGGUUCGAGUCCCGUACGGAACG | 0.532
39 | GUUCUGUUGGCGUAAUGGUAUCGCGUCUCCCACCUAAGGUGAAGACUGCGGGUUCGAGUCCCGUACGGAACG | 0.634
40 | GUUCUGUUGGCGUAAUGGUAUCGCGUCUCGCUCCUAAGGAGAAGACUGCGGGUUCAAGUCCCGUAAGGAACG | ≤ 0.5
41 | GUUCUGUUGGCGUAAUGGUAUCGCGUCUUGCUCCUAAGGAGAAGACUGCGGGUUCGAGUCCCGUACGGAUCG | 0.543
42 | GUUCUGUUGGAGUAAUGGUAACGCGUCUCCCUCCUAAGGAGAAGACUGCGGGUUCGAGUCCCGUACGGAACG | 0.586
43 | GUUCUGUUGGCGUAAUGGUAAGGCGUCUCCCUCCUAAGGAGAAGACUGCGGGUUCGAGUCCCGUGCGGAACG | 0.588
44 | GUUCUGUUGGCGUAAUGGUAGCGCGUCUCCCUCCUAAGGAGUAGACUGCGGGUUCGAGUCCCGUACGGAACG | 0.908
45 | GUUCUGUUGGCGUAAUGGUAGCGCGUCUCCCUCCUAAGGAGCAGACUGCGGGUUCGAGUCCCGUACGGAACG | 0.761
46 | GUUCUGUUGGCGUAAUGGUAAAGCGUCUCCUUCCUAAGGAGAAGACUGCGGGUUCGAGUCCCGUACGCAACG | ≤ 0.5
47 | GUUCUGUUGGCGUAAUGGUAACGCGUCUCCCUCCUAAGGAGGAGACUGCGGGUUCGAGUCCCGUCCGGAACG | 0.596
48 | GUUCUGUUGGCGUAAUGGUAACGCGUCUCCCUCCUGAGGAGAAGACUGCGGGUUGGAGUCCCGUAGGGAACG | ≤ 0.5
49 | GUUCUGUUGGCGUAGUGGUAACGCGUCUCCCUCCUAAGGAGUAGACUGCGGGUUCGAGUCCCGUACGGAACG | 0.703
50 | GUUCUGUUGGCGUAAUGGUAUCGCGUCUCCCUCCUUAGGAGAAGACUGCGGGUUCGAGUCCCGUGCGGAACG | ≤ 0.5

Row | Variant | yeast fitness
51 | GUUCUGUUGGUGUAAUGGUAACGUGUCUCCCUCCUAAGGAGAACACUGCGGGUUCGAGUCCCGUACGGAACG | ≤ 0.5
52 | GUUCUGUUGGCGUAAUGGUAACGCGUCUCCCUCCUAAGGGGAAGUCUGCGGGUUCGAGUCCCGUACGGAACG | 0.638
53 | GUUCUGUUGGCGUAAUGGUAACGCGUCUCCCUCCUAAGGAGCAGACUGCGGGUUCGAGUCCCGUACUGAACG | 0.69
54 | GUUCUGUUGGCGUAGUGGUUACGCGUCUCCCUCCUAAGGAGGAGACUGCGGGUUCGAGUCCCCUACGGAACG | 0.65
55 | GUUCUGUUGGCGUAAUGGUAACGCGUCUCCCUCCUUAGGAGAAGACUGCGGGUUCGAGUUCCGUACGGAACG | 0.81
56 | GUUCUGUUGGCGUAAUGGUAAGGCGUCUACCUCCUAAGGAGAAGACUGCGGGUUCGAGUCCCGUACGGAACG | 0.585
57 | GUUCUGUUGGCGUAAUGGUUACGCGUCUCACUCCUAAGGAGAAGACUGCGGGUUCGAGUCCCGUACAGAGCG | 0.657
58 | GUUCUGUUGGCGUAAUGGUCACGCGUCUCCCCCCUAAGGUGAAGACUGCAGAUUCGAGUCCCGUACGGAACG | ≤ 0.5
59 | GUUCUGUUGGCGUAAUGGUAACGCGUCUCCCUCCUACGGAGAAGAUUGCGGGCUCGAGUCCCGUACGGAACG | ≤ 0.5
60 | GUUCUGUUGGCGUAAUGGUAAGGCGUCUACCUCCUAAGGAGAAGUCUGCGGGUUCGACUCCCGUACGGAACG | ≤ 0.5
61 | GUUCUGUUGGCGUAAUGGUAGCGCGUCUCCCUCCUAAGGAGUAGACUGCGGGUUCGAAUCCCGUAUGGAACG | 0.706
62 | GUUCUGUUGGCGUAAUGGUAGCGCGUUUCCCUCCUAAGGAAAAGACUGCGGGUUCGAGUCCCGUAAGGAACG | ≤ 0.5
63 | GUUCUGUUGGCGUAAUGGUAUCGCGUCUCCCGCCUAAGGAGAAGACUGCGGGUUCGAGUCCCGUACGGAACG | ≤ 0.5
64 | GUUCUGUUGGUGUAGUGGUAACGCGUCUCCCUCCUAAGGAGAAGACUGCGGGAUCGAGUCCCGUGCGGAACG | ≤ 0.5
65 | GUUCUGUUGGCGUAUUGGCAACGCGUCUCCCUCCUAAGGAGAAGACUGCGGGUUCGAGUCCCGUACGGAACG | 0.672
66 | GUUCUGUUGGCGUAAUGGUAUCGCGUCUCCCUCCUAAGGAGAAGACUGCGGGUUCGUGUACCGUACGGAACG | ≤ 0.5
67 | GUUCUGUUGGCGUACUGGUAACCCGUCUCCCUCCUAAGGAGAAGACUGCGGGUUCGAGUCCCGUACGGAACG | ≤ 0.5
68 | GUUCUGUUGGCGUAAUGGUAACGCGUCUCCCUCCUAGGGAGAAGACUGCGGGUUCGAGUCCGGUACGCAACG | ≤ 0.5
69 | GUUCUGUUGGCGUAAUGGUAACGCGUCUCCCUCCUAAGGAGAAGUCUGAGGGUUCGAGUCCCGUACGGAACG | 0.696
70 | GUUCUGUUGGCGUAAUGGUAGCGCGUCUCCCUCCUAAGGAGUAGACUGCGGGUGCGAGUCCCGUACGGAACG | 0.533
71 | GUUCUGUUGGAGUAAUGGUCAGGCGUCUCUGUCCUAAGGAGAAGACUGCGGGUUCGAGUCCCGUACGGAACG | ≤ 0.5
72 | GUUCUGUUGGCGUAAUGGUAGCGCGUCUUCAUCCUAAGGAGAAGACUGCGCGUUCGAGUCCCGUACGGAACG | ≤ 0.5
73 | GUUCUGUUGGAGUAAUGGUAGCGCGUCUCCCUCCUAAGGAGAAGACUGCGGGUUCGAGUCCCGUACGGAGCG | ≤ 0.5
74 | GUUCUGUUGGCGUAAUGGUCACGCGUCUACCUCCUAAGGAGAAGACUGCGGGUUCGAGUCCCGUACGGAACG | 0.666
75 | GUUCUGUUGGCGUAAUGGUAACGCGUCUCCCUCCUAGGGAGAAGACUGCGGGUUCGAGUCCCGUACGGAACG | 0.795
